KDM4C inh: KDM4C (human) demethylase inhibition; GST-KDM4C 2-372, H3K9me3 peptide, LANCE TR-FRET; inhibition, % at 12.5 µM; 96,000 compounds, 0.15% hits;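 active = mean replicate inhibition above about 25%, with at least 55% of replicates also reaching it, limit read from the data, passing the limit was not always enough; inconclusive = only one of those two conditions met; inactive = neither condition met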
Target sequence (Q9H3R0 2-372 limits assumed): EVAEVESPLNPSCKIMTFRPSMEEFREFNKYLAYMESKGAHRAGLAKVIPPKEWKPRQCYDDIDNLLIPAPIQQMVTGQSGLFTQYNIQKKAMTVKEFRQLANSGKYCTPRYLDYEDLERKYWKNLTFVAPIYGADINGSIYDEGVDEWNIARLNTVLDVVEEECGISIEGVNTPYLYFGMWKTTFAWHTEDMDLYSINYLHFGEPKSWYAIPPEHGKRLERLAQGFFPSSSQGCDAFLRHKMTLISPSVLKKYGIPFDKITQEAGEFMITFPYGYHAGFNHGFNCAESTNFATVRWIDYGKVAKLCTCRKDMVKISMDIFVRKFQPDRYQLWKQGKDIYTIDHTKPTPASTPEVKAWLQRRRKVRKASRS
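Material: GST-tagged GASC-1 (JMJD2C) catalytic fragment, aa 2-372 / Quantity: enzyme final amount 10 nM / Medium: HEPES buffer, pH 7.5, plus ascorbate / Doses: one test concentration per compound / Incubation: 30 min reaction, 60 min detection, RT / Measured by: LANCE TR-FRET / Read-out: inhibition from TR-FRET ratio decrease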
IDH1 mut inh: IDH1 R132H (human) inhibition. inhibition, % at 10 µM. AID 624101. 70,000 compounds, 0.18% hits. IDH1 R132H reductase, diaphorase/resazurin fluorescence, 60 min; in the data active = inhibition above about 34%; inconclusive = no clear call, values can overlap the other calls; inactive = below about 11%;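 also: 0% = DMSO and 100% = no enzyme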
T cruzi growth-1: blocks T. cruzi growth in NIH3T3 culture | T. cruzi beta-gal in NIH3T3, GalScreen luminescence, 90 h | AID 624255 | 77,000 compounds, 5.9% hits | inhibition, % at 8.34 µM;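 active = mean inhibition above about 93%, with at least 55% of replicates each passing it, limit read from the data, passing the limit was not always enough; inconclusive = only one of those two conditions holds; inactive = neither condition holds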
T cruzi growth-2: inhibitors of T. cruzi proliferation; shares compounds with T cruzi growth-1; T. cruzi beta-gal in NIH3T3, GalScreen luminescence, 90 h; inhibition, % at 8.35 µM; 5,600 compounds, 72% hits;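 active = mean replicate inhibition above about 95% and at least 55% of replicates individually reaching it, limit read from the data; inconclusive = only one of the two criteria is met; inactive = neither criterion is met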
T cruzi growth-3: blocks T. cruzi growth in NIH3T3 host cells; shares compounds with T cruzi growth-1; T. cruzi beta-gal in NIH3T3, GalScreen luminescence, 90 h; inhibition, % at 2.09 µM; 5,600 compounds, 21% hits; AID 651740;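 active = mean inhibition above about 95%, with at least 55% of replicates also reaching it, limit read from the data; inconclusive = meets just one of the two conditions; inactive = meets neither condition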;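 also: plate controls were neutral control median for no effect and positive control median for full effect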
3T3 cytotox: cytotoxicity in mouse NIH/3T3 fibroblasts | shares compounds with T cruzi growth-1 | NIH/3T3 viability, CellTiter-Glo ATP luminescence, 90 h | cytotoxicity (signal decrease), % at 8.35 µM | 5,600 compounds, 14% hits | AID 651742;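 active = mean signal decrease across replicates above about 35% based on untreated-well scatter, with enough replicates individually passing, limit read from the data; inconclusive = no rule stated though some were filed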;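 also: 0% = median of neutral control wells and 100% = median of positive control wells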
NIH3T3 tox 2: NIH/3T3 (mouse) viability loss. 5,600 compounds, 56% hits. NIH/3T3 viability, CellTiter-Glo ATP luminescence, 90 h. inhibition, % at 24.9 µM. AID 651744. shares compounds with T cruzi growth-1;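 active = mean loss of cell viability signal at or above a set limit, and enough replicates individually reaching it; inconclusive = meets only the mean limit or only the replicate share; inactive = meets neither condition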;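 also: 0% = median of neutral control wells and 100% = median of positive control wells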
Numbers without * were called inactive. Many of the other results were omitted from the sample, so hits are more common in it than they were.

What do the screens show for `C[C@H](CO)N1C[C@H](C)[C@H](CN(C)C(=O)NC2CCCCC2)OCCCC[C@H](C)Oc2ccc(N(C)C)cc2C1=O`?
KDM4C inh: 10.1; T cruzi growth-1: 110.8*; T cruzi growth-2: 51.6; T cruzi growth-3: 20.3; 3T3 cytotox: -19.1; NIH3T3 tox 2: -36.9

What do the screens show for `COc1ccc(NC(=O)c2ccco2)cc1NC(=O)CSc1ccc(Cl)cc1`?
IDH1 mut inh: 0.0

What do the screens show for `O=C(C[C@H]1CC[C@@H]2[C@H](COC[C@H](O)CN2S(=O)(=O)c2cccc(F)c2)O1)Nc1ccc(-c2ccccc2)cc1`?
KDM4C inh: -0.1; T cruzi growth-1: 101.2*; T cruzi growth-2: 97.8*; T cruzi growth-3: 88.1; 3T3 cytotox: 43.9*; NIH3T3 tox 2: 103.8*

Results for Cc1cc(C)nc(NS(=O)(=O)c2ccc(NC(=S)NC(=O)c3ccccc3)cc2)n1 ?
IDH1 mut inh: 1.2

Results for COc1cccc(-c2cnc3c(c2)C(=O)N([C@H](C)CO)C[C@H](C)[C@H](CN(C)Cc2cccc(C)c2)O3)c1 ?
KDM4C inh: -2.5; IDH1 mut inh: -0.7; T cruzi growth-1: 95.6*; T cruzi growth-2: 90.5; T cruzi growth-3: 17.4; 3T3 cytotox: 9.4; NIH3T3 tox 2: inconclusive

How did C[C@H](CO)N1C[C@H](C)[C@@H](CN(C)C(=O)Cc2ccccc2)Oc2ncc(C#Cc3ccccc3F)cc2C1=O do in these assays?
KDM4C inh: -1.8; IDH1 mut inh: 0.3; T cruzi growth-1: 96.0*; T cruzi growth-2: 108.4*; T cruzi growth-3: 65.1; 3T3 cytotox: 5.8; NIH3T3 tox 2: 94.1*

What do the screens show for `C[C@@H]1CN([C@H](C)CO)C(=O)c2cc(NC(=O)Nc3ccc4c(c3)OCO4)ccc2O[C@@H](C)CCCCO[C@@H]1CN(C)C(=O)C1CCCCC1`?
KDM4C inh: -1.1; IDH1 mut inh: -1.1; T cruzi growth-1: 18.2

How did CN(C)C(=O)c1ccc(-c2ccc([C@H]3[C@H]4CN(C(=O)C5CC5)CCCCN4[C@H]3CO)cc2)cc1 do in these assays?
KDM4C inh: 1.5; T cruzi growth-1: 61.2

What do the screens show for `COC(=O)c1cccc(COC(=O)c2ccc(NC(=O)c3ccccc3)cc2)c1`?
IDH1 mut inh: 0.9

Results for C[C@@H]1CN([C@@H](C)CO)C(=O)Cc2cc(NS(=O)(=O)c3ccc(F)cc3)ccc2O[C@@H]1CN(C)Cc1ccccc1 ?
KDM4C inh: 0.6; T cruzi growth-1: 94.5

What do the screens show for `COc1ccccc1-c1ccc2c(c1)O[C@H](CN(C)C(=O)c1ccncc1)[C@@H](C)CN([C@H](C)CO)S2(=O)=O`?
KDM4C inh: 0.9; IDH1 mut inh: 1.6; T cruzi growth-1: 66.9

How did COc1cccc(-c2ccc3c(c2)[C@H]2[C@H](CCN2C(=O)C2CCCCC2)[C@H](CO)N3)c1 do in these assays?
KDM4C inh: -1.2

Results for O=C(C[C@@H]1CC[C@H]2[C@@H](COC[C@H](O)CN2S(=O)(=O)c2cccc(Cl)c2)O1)Nc1ccc(-c2ccccc2)cc1 ?
KDM4C inh: -2.8; T cruzi growth-1: inconclusive; T cruzi growth-2: 110.0*; T cruzi growth-3: 71.5; 3T3 cytotox: 22.3; NIH3T3 tox 2: 105.3*

What do the screens show for `C[C@H]1CN([C@@H](C)CO)C(=O)c2cc(NC(=O)Nc3cccc4ccccc34)ccc2O[C@@H]1CN(C)Cc1ccc(Oc2ccccc2)cc1`?
KDM4C inh: -2.0; IDH1 mut inh: 3.5; T cruzi growth-1: 125.1*; T cruzi growth-2: 97.7*; T cruzi growth-3: 101.8*; 3T3 cytotox: 41.0*; NIH3T3 tox 2: 44.1*

What do the screens show for `CCN(CC(=O)O)S(=O)(=O)c1ccc(C)cc1`?
IDH1 mut inh: 0.2

Results for COc1ccc(CNC(=O)C[C@@H]2C[C@H]3c4cc(N(C)C)ccc4O[C@H]3[C@@H](CO)O2)cc1 ?
KDM4C inh: 2.4; IDH1 mut inh: -1.7; T cruzi growth-1: -17.8

What do the screens show for `C[C@H]1CCCCO[C@H](CN(C)C)[C@@H](C)CN([C@@H](C)CO)C(=O)c2cc(NC(=O)Nc3cccc4ccccc34)ccc2O1`?
KDM4C inh: 1.0; IDH1 mut inh: -9.0; T cruzi growth-1: 28.8

Screening data as filed in PubChem BioAssay.
